Screening data (PubChem BioAssay)
TROY signal inh – blocks TROY-dependent signaling in reporter cells. Q293 LMP1-TROYcd NF-kB luciferase reporter, 4 h. inhibition, % at 10 µM. 360,000 compounds, 0.98% hits;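 active = compounds whose plate-normalised and pattern-corrected inhibition of the luciferase reporter signal at the single screening dose is 50% or more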
EWS-Fli inh – EWS/Fli transcriptional activity inhibition; A673 NR0B1-luciferase reporter, viability-normalised; inhibition, % at 12.6 µM; 350,000 compounds, 0.67% hits;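 active = mean inhibition of at least 50% after viability correction, with every replicate also passing that limit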;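 also: firefly luciferase signal divided by Alamar Blue viability fluorescence both relative to DMSO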
XiGFP reactiv – reactivates the inactive X chromosome in mouse fibroblasts; XiGFP mouse fibroblasts, % GFP-positive cells imaging, 3 d; cells co-treated with 5-aza-dC sensitizer; scaled so ellipticine positive control = 100%; activation, % at 7.58 µM; 360,000 compounds, 0.055% hits; AID 743238;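 active = mean normalized replicate activation at least 10% and every replicate at or above 10%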;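 also: 0% = median of on-plate neutral control wells and 100% = ellipticine 6 µM median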
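assay system = SV40-immortalized XiGFP fibroblast cells, line 68-5-11 | buffer or medium = DMEM plus 5-aza-dC sensitizer | doses = single-point pinned compound dosing | times = 3-day compound exposure, then 15 min fixation at room temperature | benchmarks = positive control ellipticine, 6 µM final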
TWEAK-Fn14 inh – inhibitors of TWEAK-Fn14 interaction signaling; inhibition, % at 10 µM; AID 1159606; 360,000 compounds, 2% hits; TWEAK-stimulated Fn14 reporter cells, luciferase luminescence, 8 h; in the data active = inhibition above about 50%
FN deposit inh – fibronectin deposition inhibition; AH1F fibroblasts, Alexa488-fibronectin deposition fluorescence, overnight; inhibition, % at 12.6 µM; 350,000 compounds, 0.086% hits;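 active = mean inhibition across replicates of 30% or more, regardless of how many single replicates reach that level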;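 also: positive control wells lacked labelled fibronectin entirely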
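test system = AH1F fibroblasts assembling fluorescent fibronectin matrix | quantity = 10000 AH1F cells per well | buffer or medium = DMEM plus 2% serum, read in PBS | doses = single dose, pinned | incubation = 1 h cell attachment, overnight exposure to compound and label | detection = fluorescence at 485 nm excitation, 525 nm emission | read-out basis = inhibition from reduced deposited-fibronectin fluorescence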
LGR2 inh – blocks bursicon-induced cAMP signaling via Drosophila LGR2; AID 720647; 380,000 compounds, 0.35% hits; inhibition, % at 9.99 µM; HEK293 LGR2, CRE-luciferase, bursicon-stimulated, 4 h;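 active = drop in luminescence signal, shown as inhibition above about 50% in the replicate tests, limit read from the data, passing the limit was not always enough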;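 also: agonist challenge used bursicon conditioned medium at about half maximal strength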
* hit, by the source's call; . = not tested or not shown. Only some compounds are listed: those with a hit (about 2.3% of all), similar ones and a draw of the others.

SMILES	TROY signal inh	EWS-Fli inh	XiGFP reactiv	TWEAK-Fn14 inh	FN deposit inh	LGR2 inh
C1CCC(c2nn3c(-c4n[nH]c5c4CCC5)nnc3s2)CC1	-7	.	.	16	.	.
CCOc1ccc2nc(NC(=O)c3ccc(S(=O)(=O)N4CCOCC4)cc3)sc2c1	15	.	.	8	0	.
N/C(=N\OC(=O)c1ccccc1Cl)c1ccccc1	13	.	.	43	-3	60*
CC(=O)Nc1cccc(-c2ccnc3c2CC(C)(C(=O)NCc2ccc(F)c(F)c2)O3)c1 (stereo unspecified)	19	58*	0	11	10	-22
COc1ccc(C(=O)O/N=C(\N)c2ccccc2)c(OC)c1	77*	71*	0	86*	-2	82*
O=C(/C=C/c1ccc(OCCCF)cc1)Nc1ccnc(-c2cccnc2)n1	52*	12	0	27	-13	.
COc1ccc(NC(=O)N2CCCCN3[C@H](C2)[C@@H](c2ccc(C#Cc4ccccc4)cc2)[C@@H]3CO)cc1	.	-10	.	.	.	.
Cc1ccccc1-c1ccc([C@@H]2[C@@H](CO)N3C(=O)CN(C(=O)Nc4ccccc4)C[C@H]23)cc1	.	.	1	.	.	.
O=C(Nc1sc2c(c1C(=O)O)CCCCC2)c1cccs1	36	-96	1	53*	-4	-32
CC(=O)N(C)C[C@H]1Oc2cc(C3=CCCCC3)ccc2S(=O)(=O)N([C@H](C)CO)C[C@H]1C	.	-2	-1	.	.	11
CCOC(=O)CSc1nc2cccnc2n1-c1ccc(F)cc1	61*	.	.	6	0	.
